Experimental data from ChEMBL document CHEMBL5252518, “Correlation of in Situ Oxazolidine Formation with Highly Synergistic Cytotoxicity and DNA Cross-Linking in Cancer Cells from Combinations of Doxorubicin and Formaldehyde” (J Med Chem, 2016).
Active and inactive are the calls of the source. The calls are words filed in the database; no cut-off is given here.

What was measured:
[1] = tested on: DNA; experiment: Induction of DNA (unknown origin) expressed in Escherichia coli DH5alpha interstrand cross-linking assessed as inhibition of NotI-induced DNA digestion at 1.5 to 8 uM incubated for 30 mins by agarose gel electrophoresis based restriction endonuclease digestion assay; assay type: functional; conditions: dose 1.5-8 µM
[2] = Genotoxicity in doxorubicin-sensitive human MIA PaCa-2 cells assessed as increase in DNA damage at 100 uM incubated for 90 mins by comet assay; assay type: toxicity, cell-based; conditions: mia paca-2, 1.5 h
Outline: (§1)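 Cells were trypsinized as one bulk population, split into treatment groups and drug-treated in suspension for 90 min. They were then promptly embedded in agarose, lysed and electrophoresed under alkaline conditions (alkaline single-cell gel electrophoresis). After staining, DNA strand breaks were scored as comet tail stain density.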

[3] = Genotoxicity in doxorubicin-resistant human NCI/ADR-RES cells assessed as increase in DNA damage at 100 uM incubated for 90 mins by comet assay; assay type: toxicity, cell-based; conditions: 1.5 h; outline: as §1
[4] = tested on: MIA PaCa-2; experiment: Cytotoxicity against doxorubicin-sensitive human MIA PaCa-2 cells assessed as inhibition of cell growth incubated for 90 mins by crystal violet staining assay; assay type: functional, cell-based; conditions: MIA PaCa-2, 1.5 h
[5] = tested on: NCI/ADR-RES; experiment: Cytotoxicity against doxorubicin-resistant human NCI/ADR-RES cells assessed as inhibition of cell growth incubated for 90 mins by crystal violet staining assay; assay type: functional, cell-based; conditions: 1.5 h
[6] = tested on: NCI/ADR-RES; experiment: Induction of DNA damage in hydrogen peroxide induced human NCI/ADR-RES cells assessed as increase in comet tail density at 100 uM incubated for 90 mins by comet assay; assay type: functional, cell-based
[7] = tested on: DNA; experiment: Induction of DNA (unknown origin) expressed in Escherichia coli DH5alpha interstrand cross-linking assessed as inhibition of NdeI-induced DNA digestion at 1.5 to 8 uM incubated for 30 mins by agarose gel electrophoresis based restriction endonuclease digestion assay; assay type: functional; conditions: dose 1.5-8 µM
[8] = tested on: MIA PaCa-2; experiment: Cytotoxicity against doxorubicin-sensitive human MIA PaCa-2 cells assessed as inhibition of cell growth incubated for 30 mins by crystal violet staining assay; conditions: MIA PaCa-2, 0.5 h
[9] = tested on: MIA PaCa-2; experiment: Synergistic cytotoxicity against doxorubicin-sensitive human MIA PaCa-2 cells assessed as cell survival incubated for 90 mins in presence of formaldehyde by crystal violet staining assay; assay type: functional; conditions: 1.5 h
[10] = tested on: MIA PaCa-2; experiment: Synergistic cytotoxicity against doxorubicin-sensitive human MIA PaCa-2 cells assessed as fold change in IC50 incubated for 90 mins in presence of formaldehyde by crystal violet staining assay; assay type: functional; conditions: 1.5 h
[11] = tested on: NCI/ADR-RES; experiment: Cytotoxicity against doxorubicin-resistant human NCI/ADR-RES cells assessed as inhibition of cell growth incubated for 30 mins by crystal violet staining assay; assay type: functional, cell-based; conditions: 0.5 h
[12] = tested on: MIA PaCa-2; experiment: Synergistic cytotoxicity against doxorubicin-sensitive human MIA PaCa-2 cells assessed as combination index incubated for 90 mins in presence of formaldehyde by crystal violet staining assay; assay type: functional; conditions: 1.5 h
[13] = tested on: NCI/ADR-RES; experiment: Synergistic cytotoxicity against doxorubicin-resistant human NCI/ADR-RES cells assessed as combination index incubated for 90 mins in presence of formaldehyde by crystal violet staining assay; conditions: 1.5 h
[14] = tested on: NCI/ADR-RES; experiment: Synergistic cytotoxicity against doxorubicin-resistant human NCI/ADR-RES cells assessed as fold change in IC50 incubated for 90 mins in presence of formaldehyde by crystal violet staining assay; conditions: 1.5 h
[15] = tested on: NCI/ADR-RES; experiment: Synergistic cytotoxicity against doxorubicin-resistant human NCI/ADR-RES cells assessed as fold change in IC50 incubated for 30 mins in presence of formaldehyde by crystal violet staining assay; conditions: 0.5 h
[16] = tested on: NCI/ADR-RES; experiment: Synergistic cytotoxicity against doxorubicin-resistant human NCI/ADR-RES cells assessed as fold change in IC50 incubated for 90 mins in presence of formaldehyde low concentration by crystal violet staining assay; conditions: 1.5 h
[17] = tested on: NCI/ADR-RES; experiment: Cytotoxicity against doxorubicin-resistant human NCI/ADR-RES cells assessed as inhibition of cell growth incubated for 3 hrs by crystal violet staining assay; assay type: functional, cell-based
[18] = tested on: NCI/ADR-RES; experiment: Cytotoxicity against doxorubicin-resistant human NCI/ADR-RES cells assessed as inhibition of cell growth incubated for 3 hrs in presence of pig liver esterase by crystal violet staining assay; assay type: functional, cell-based
[19] = tested on: NCI/ADR-RES; experiment: Cytotoxicity against doxorubicin-resistant human NCI/ADR-RES cells assessed as fold change in IC50 incubated for 3 hrs in presence of pig liver esterase by crystal violet staining assay; assay type: functional
[20] = tested on: NCI/ADR-RES; experiment: Cytotoxicity against doxorubicin-resistant human NCI/ADR-RES cells assessed as fold change in IC50 incubated for 3 hrs in presence of pig liver esterase by crystal violet staining assay relative to Doxsaliform; assay type: functional
[21] = Prodrug conversion in pig liver assessed as esterase-mediated Doxazolidine formation by measuring its half life at 1 uM by HPLC analysis; assay type: ADME, tissue-based, Sus scrofa
[22] = Half life of compound; assay type: physicochemical
[23] = tested on: MIA PaCa-2; experiment: Synergistic cytotoxicity against doxorubicin-sensitive human MIA PaCa-2 cells assessed as inhibition of cell growth incubated for 90 mins in presence of formaldehyde by crystal violet staining assay; assay type: functional, cell-based; conditions: MIA PaCa-2, 1.5 h
[24] = tested on: DNA; experiment: Induction of DNA interstrand cross-linking in hydrogen peroxide induced human NCI/ADR-RES cells assessed as decrease in comet tail density at 10 uM incubated for 90 mins by comet assay; assay type: functional, cell-based
[25] = Genotoxicity in doxorubicin-sensitive human MIA PaCa-2 cells assessed as increase in tail DNA density at 250 uM incubated for 90 mins by comet assay; assay type: toxicity, cell-based; conditions: mia paca-2, 1.5 h
Outline: (§2)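 Alkaline single-cell gel electrophoresis (comet) assay. A bulk population of cells was trypsinized, then split into treatment groups and treated in suspension for 90 min. After the drug was removed, cells were promptly embedded in agarose, lysed and electrophoresed under alkaline conditions. Gels were then stained, and the stain density in the comet tail was scored as DNA strand-break content.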

[26] = Genotoxicity in doxorubicin-sensitive human MIA PaCa-2 cells assessed as increase in tail DNA density at 10 uM incubated for 90 mins by comet assay; assay type: toxicity, cell-based; conditions: mia paca-2, 1.5 h; outline: as §2
[27] = Genotoxicity in doxorubicin-resistant human NCI/ADR-RES cells assessed as increase in tail DNA density at 250 uM incubated for 90 mins by comet assay; assay type: toxicity, cell-based; conditions: 1.5 h; outline: as §2
[28] = Genotoxicity in doxorubicin-resistant human NCI/ADR-RES cells assessed as increase in tail DNA density at 10 uM incubated for 90 mins by comet assay; assay type: toxicity, cell-based; conditions: 1.5 h; outline: as §2
[29] = tested on: MIA PaCa-2; experiment: Synergistic cytotoxicity against doxorubicin-sensitive human MIA PaCa-2 cells assessed as inhibition of cell growth incubated for 90 mins in presence of epirubicin by crystal violet staining assay; conditions: MIA PaCa-2, 1.5 h

| SMILES | Activity [1] | Activity [2] | Activity [3] | IC50 ([4]; read-out: IC50) [nM] | IC50 ([4]; read-out: pIC50 (converted)) [nM] | IC50 ([5]; read-out: IC50) [nM] | IC50 ([5]; read-out: pIC50 (converted)) [nM] | Activity [6] | Activity [7] | IC50 [8] [nM] | IC50 [11] [nM] | IC50 [17] [nM] | further results |
| --- | --- | --- | --- | --- | --- | --- | --- | --- | --- | --- | --- | --- | --- |
| COc1cccc2c1C(=O)c1c(O)c3c(c(O)c1C2=O)C[C@@](O)(C(=O)CO)C[C@@H]3O[C@H]1C[C@H](N)[C@H](O)[C@H](C)O1 [DOXORUBICIN] | Active | Toxic | Toxic | 66000 | 63100 | 620 | 617 | Active | Active | 4000 | 220000 |  | Activity [9]: 75%; fold change (FC) [10]: 3.5; CI [12]: 0.4; CI [13]: 0.02; fold change (FC) [14]: 55; fold change (FC) [15]: 9; fold change (FC) [16]: 2.5 |
| CCCCCOC(=O)Nc1ccc(COC(=O)N2CO[C@@H]3[C@H](C)O[C@@H](O[C@H]4C[C@](O)(C(=O)CO)Cc5c(O)c6c(c(O)c54)C(=O)c4c(OC)cccc4C6=O)C[C@@H]32)cc1 |  |  |  |  |  |  |  |  |  |  |  | 2000 | IC50 [18]: 3 nM; fold change (FC) [19]: 30; fold change (FC) [20]: 25; t1/2 [21]: 24 min |
| COc1cccc2c1C(=O)c1c(O)c3c(c(O)c1C2=O)C[C@@](O)(C(=O)CO)C[C@@H]3O[C@H]1C[C@H](NCNC(=O)c2ccccc2O)[C@H](O)[C@H](C)O1 |  |  |  |  |  |  |  |  |  |  |  | 800000 | half-life [22]: 57 min |
| COc1cccc2c1C(=O)c1c(O)c3c(c(O)c1C2=O)C[C@@](O)(C(=O)CO)C[C@@H]3O[C@H]1C[C@H](N)[C@@H](O)[C@H](C)O1 [EPIRUBICIN] |  | Toxic | Toxic | > 100000 |  | 630 | 631 | Active |  |  |  |  | IC50 [23]: 500 nM |
| COc1cccc2c1C(=O)c1c(O)c3c(c(O)c1C2=O)C[C@@](O)(C(=O)CO)C[C@@H]3O[C@H]1C[C@@H]2NCO[C@@H]2[C@H](C)O1 [DOXAZOLIDINE] | Active |  |  | 22 | 20 | 48 | 50.1 |  | Active | 51000 |  |  | Activity [24]: Active; Activity [25]: Non-Toxic; Activity [26]: Non-Toxic; Activity [27]: Non-Toxic; Activity [28]: Non-Toxic |
| C=O [FORMALDEHYDE] |  |  |  | 610000 | 631000 | 530000 | 501000 |  |  |  | 600000 |  | IC50 [29]: 500 nM |
